Laboratory results published in ChEMBL document CHEMBL3124822, “Discovery of a rapidly metabolized, long-acting β(2) adrenergic receptor agonist with a short onset time incorporating a sulfone group suitable for once-daily dosing” (J Med Chem, 2014).

Legend:
[1] = Oral bioavailability in Han Wistar rat at 2 mg/kg up to 7 hrs by LC-MS/MS analysis; format: ADME, organism-based; conditions: in vivo
[2] = tested on: Rattus norvegicus; assay: Clearance in Han Wistar rat at 0.25 mg/kg, iv up to 7 hrs by LC-MS/MS analysis relative to liver blood flow; format: ADME, organism-based; parameters: dose 0.25 mg/kg, route intravenous; conditions: in vivo
In short: (§1)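 Han Wistar rats dosed 0.25 mg/kg intravenously; plasma sampled at various times up to 7 h postdose. Clearance expressed as percentage of liver blood flow.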

[3] = target: Beta-2 adrenergic receptor (Homo sapiens, UniProt P07550); assay: Agonist activity at human beta2 adrenoceptor transfected in CHO cells assessed as cyclic AMP accumulation after 45 mins by fluorescence polarization assay; format: functional, cell-based
Chain of Beta-2 adrenergic receptor (P07550 whole entry): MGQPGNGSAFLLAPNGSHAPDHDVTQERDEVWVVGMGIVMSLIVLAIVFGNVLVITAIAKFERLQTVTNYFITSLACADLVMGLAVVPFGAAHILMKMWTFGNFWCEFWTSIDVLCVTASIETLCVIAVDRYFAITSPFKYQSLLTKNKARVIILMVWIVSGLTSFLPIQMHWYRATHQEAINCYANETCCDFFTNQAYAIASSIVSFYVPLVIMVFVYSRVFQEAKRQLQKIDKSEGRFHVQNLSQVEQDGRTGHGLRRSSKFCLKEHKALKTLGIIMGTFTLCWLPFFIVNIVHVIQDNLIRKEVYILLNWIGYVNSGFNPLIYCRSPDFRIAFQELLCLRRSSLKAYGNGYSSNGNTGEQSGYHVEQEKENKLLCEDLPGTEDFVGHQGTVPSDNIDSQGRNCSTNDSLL

[4] = Oral bioavailability in beagle dog at 0.25 mg/kg up to 8 hrs by LC-MS/MS analysis; format: ADME, organism-based, Canis lupus familiaris; conditions: in vivo
In short: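 Beagle dogs dosed 0.25 mg/kg orally, with 0.05 mg/kg iv reference arm; plasma collected at various time points up to 8 h postdose.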

[5] = target: Beta-1 adrenergic receptor (Homo sapiens, UniProt P08588); assay: Agonist activity at human beta1 adrenoceptor transfected in CHO cells assessed as cyclic AMP accumulation after 45 mins by fluorescence polarization assay; format: cell-based
Chain of Beta-1 adrenergic receptor (P08588 whole entry): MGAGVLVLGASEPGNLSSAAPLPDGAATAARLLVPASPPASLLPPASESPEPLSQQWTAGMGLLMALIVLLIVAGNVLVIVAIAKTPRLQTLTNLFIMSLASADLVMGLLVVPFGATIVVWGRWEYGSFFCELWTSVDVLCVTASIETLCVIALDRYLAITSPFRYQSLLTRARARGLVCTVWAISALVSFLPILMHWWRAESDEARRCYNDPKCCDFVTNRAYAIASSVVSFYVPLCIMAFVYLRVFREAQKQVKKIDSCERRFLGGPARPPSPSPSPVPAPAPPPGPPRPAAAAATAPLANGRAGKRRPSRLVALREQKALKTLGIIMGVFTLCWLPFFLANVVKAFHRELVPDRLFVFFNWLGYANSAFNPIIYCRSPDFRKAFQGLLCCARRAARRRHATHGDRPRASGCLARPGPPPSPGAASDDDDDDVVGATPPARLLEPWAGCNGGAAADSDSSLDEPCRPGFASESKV

[6] = target: Cytochrome P450 2C9 (Homo sapiens, UniProt P11712); assay: Inhibition of human CYP2C9 expressed in Escherichia coli; format: ADME
Chain of Cytochrome P450 2C9 (P11712 whole entry, canonical isoform): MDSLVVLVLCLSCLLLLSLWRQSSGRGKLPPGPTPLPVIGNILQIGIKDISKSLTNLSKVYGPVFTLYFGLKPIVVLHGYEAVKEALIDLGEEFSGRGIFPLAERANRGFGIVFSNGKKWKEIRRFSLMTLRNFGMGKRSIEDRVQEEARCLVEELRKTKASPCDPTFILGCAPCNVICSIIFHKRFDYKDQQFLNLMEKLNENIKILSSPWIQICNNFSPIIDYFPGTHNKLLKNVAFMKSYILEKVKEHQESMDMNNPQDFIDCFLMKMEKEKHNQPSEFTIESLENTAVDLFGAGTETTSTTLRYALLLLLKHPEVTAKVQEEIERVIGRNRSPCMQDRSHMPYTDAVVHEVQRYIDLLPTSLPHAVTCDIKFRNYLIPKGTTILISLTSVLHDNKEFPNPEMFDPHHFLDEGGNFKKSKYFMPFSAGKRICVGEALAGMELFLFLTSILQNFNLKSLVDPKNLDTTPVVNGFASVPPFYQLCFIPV
In short: (§2)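 Human CYP isoforms expressed in E. coli; IC50 from n = 3. Probe substrates diethoxyfluorescein and 7-benzyloxyquinoline are stated for CYP3A4.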

[7] = tested on: Hepatocyte; assay: Drug metabolism in human hepatocytes assessed as metabolite M13 formation at 12.5 uM after 2 hrs by LC-MS/MS analysis; format: ADME, cell-based
In short: (§3)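 Human hepatocytes incubated with substrate at 12.5 μM for 2 h. Products characterized by LC–MS/MS on a C18 column, 5–95% acetonitrile gradient in water with 0.1% formic acid over 8 min. Metabolites numbered by elution order. Abundance is semiquantitative from peak heights (low/medium/high), assuming equal analyte response.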

[8] = tested on: Hepatocyte; assay: Drug metabolism in human hepatocytes assessed as metabolite M11 formation at 12.5 uM after 2 hrs by LC-MS/MS analysis; format: ADME, cell-based; in short: as §3
[9] = target: T1, Cytochrome P450 3A4 (Homo sapiens, UniProt P08684); assay: Inhibition of human CYP3A4 expressed in Escherichia coli using 7-benzyloxyquinoline as substrate; format: ADME; in short: as §2
T1 sequence (P08684 whole entry): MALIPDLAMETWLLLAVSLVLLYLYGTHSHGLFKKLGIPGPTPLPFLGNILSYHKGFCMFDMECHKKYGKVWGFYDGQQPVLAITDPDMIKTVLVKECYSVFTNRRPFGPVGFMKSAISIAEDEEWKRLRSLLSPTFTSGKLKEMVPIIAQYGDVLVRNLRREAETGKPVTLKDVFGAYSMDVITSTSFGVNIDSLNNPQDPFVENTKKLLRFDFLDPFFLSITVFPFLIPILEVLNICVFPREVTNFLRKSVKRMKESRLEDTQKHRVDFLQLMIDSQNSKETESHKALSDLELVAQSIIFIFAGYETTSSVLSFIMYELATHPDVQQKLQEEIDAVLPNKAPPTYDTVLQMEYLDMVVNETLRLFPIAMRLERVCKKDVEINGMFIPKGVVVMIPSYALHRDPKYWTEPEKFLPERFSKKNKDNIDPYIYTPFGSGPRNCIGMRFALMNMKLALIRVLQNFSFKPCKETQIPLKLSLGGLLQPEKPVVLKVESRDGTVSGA

[10] = Volume of distribution at steady state in beagle dog at 0.05 mg/kg, iv up to 8 hrs by LC-MS/MS analysis; format: ADME, organism-based, Canis lupus familiaris; parameters: dose 0.05 mg/kg, route intravenous; conditions: in vivo, read-out: Vdss
In short: (§4)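 Beagle dogs dosed 0.05 mg/kg intravenously; plasma collected at various time points up to 8 h postdose.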

[11] = tested on: Hepatocyte; assay: Drug metabolism in human hepatocytes assessed as metabolite M15 formation at 12.5 uM after 2 hrs by LC-MS/MS analysis; format: ADME, cell-based; in short: as §3
[12] = Half life in beagle dog at 0.05 mg/kg, iv up to 8 hrs by LC-MS/MS analysis; format: ADME, organism-based, Canis lupus familiaris; parameters: dose 0.05 mg/kg, route intravenous; conditions: in vivo; in short: as §4
[13] = Plasma clearance in beagle dog at 0.05 mg/kg, iv up to 8 hrs by LC-MS/MS analysis; format: ADME, organism-based, Canis lupus familiaris; parameters: dose 0.05 mg/kg, route intravenous; in short: as §4
[14] = tested on: L5178Y; assay: Genotoxicity against mouse L5178Y cells; format: toxicity, cell-based
In short: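 Acetate and 4-biphenylsulfonate salts screened in Ames and mouse lymphoma L5178Y assays, with and without a rat liver metabolic activation system.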

[15] = Plasma protein binding in guinea pig; format: ADME, cell-free, Cavia porcellus; conditions: read-out: PPB (converted)
[16] = Ratio of drug uptake from blood to plasma in rat; format: ADME
In short: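 In vitro partitioning of the compound into the cellular fraction of rat, dog and human blood, reported as the blood:plasma ratio.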

[17] = target: T2, Cytochrome P450 1A2 (Homo sapiens, UniProt P05177); assay: Inhibition of human CYP1A2 expressed in Escherichia coli; format: ADME; in short: as §2
T2 sequence (P05177 whole entry): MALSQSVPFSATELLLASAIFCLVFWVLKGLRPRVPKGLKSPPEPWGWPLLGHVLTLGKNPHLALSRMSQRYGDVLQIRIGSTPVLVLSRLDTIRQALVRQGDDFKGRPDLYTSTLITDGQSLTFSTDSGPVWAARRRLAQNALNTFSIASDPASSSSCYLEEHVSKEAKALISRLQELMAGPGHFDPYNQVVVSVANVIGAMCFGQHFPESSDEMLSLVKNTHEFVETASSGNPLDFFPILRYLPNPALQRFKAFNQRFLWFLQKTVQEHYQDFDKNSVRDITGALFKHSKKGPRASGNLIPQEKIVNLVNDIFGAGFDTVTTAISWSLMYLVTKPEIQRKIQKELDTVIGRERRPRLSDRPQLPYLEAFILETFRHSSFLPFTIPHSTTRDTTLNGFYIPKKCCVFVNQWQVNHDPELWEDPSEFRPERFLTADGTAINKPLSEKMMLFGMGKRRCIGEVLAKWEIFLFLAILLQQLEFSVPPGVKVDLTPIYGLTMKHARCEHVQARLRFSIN

[18] = Oral absorption in Han Wistar rat at 2 mg/kg up to 7 hrs by LC-MS/MS analysis; format: ADME, organism-based; parameters: dose 2 mg/kg; conditions: in vivo, read-out: Fa
In short: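 Rat oral absorption from hepatic portal vein plasma, corrected for systemic circulation levels, after β-glucuronidase treatment of samples (deconjugated HPV model). Expressed as h·ng/mL.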

[19] = target: T1, Cytochrome P450 3A4; assay: Inhibition of human CYP3A4 expressed in Escherichia coli using diethoxyfluorescein as substrate; format: ADME; in short: as §2
[20] = target: Beta-3 adrenergic receptor (Homo sapiens, UniProt P13945); assay: Agonist activity at human beta3 adrenoceptor transfected in CHO cells assessed as cyclic AMP accumulation after 45 mins by fluorescence polarization assay; format: cell-based
Chain of Beta-3 adrenergic receptor (P13945 whole entry): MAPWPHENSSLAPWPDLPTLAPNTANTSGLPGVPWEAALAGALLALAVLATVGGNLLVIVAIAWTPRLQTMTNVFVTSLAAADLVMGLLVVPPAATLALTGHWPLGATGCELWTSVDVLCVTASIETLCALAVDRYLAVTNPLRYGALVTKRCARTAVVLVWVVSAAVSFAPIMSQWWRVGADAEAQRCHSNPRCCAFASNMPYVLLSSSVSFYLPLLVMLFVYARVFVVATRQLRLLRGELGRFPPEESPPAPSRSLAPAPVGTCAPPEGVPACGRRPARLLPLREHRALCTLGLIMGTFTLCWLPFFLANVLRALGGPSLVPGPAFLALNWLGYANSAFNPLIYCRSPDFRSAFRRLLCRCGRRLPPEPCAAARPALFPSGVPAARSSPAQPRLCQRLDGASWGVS

[21] = tested on: Hepatocyte; assay: Drug metabolism in human hepatocytes assessed as metabolite M10 formation at 12.5 uM after 2 hrs by LC-MS/MS analysis; format: ADME, cell-based; in short: as §3
[22] = Half life in Han Wistar rat at 0.25 mg/kg, iv up to 7 hrs by LC-MS/MS analysis; format: ADME, organism-based; parameters: dose 0.25 mg/kg, route intravenous; conditions: in vivo; in short: as §1
[23] = tested on: Cavia porcellus; assay: Bronchodilatory activity in guinea pig assessed as inhibition of histamine-induced bronchoconstriction administered via nebulization 2 mins prior to histamine challenge relative to salmeterol acetate; format: functional
In short: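 Conscious guinea pigs (n = 24 per group) in a whole-body plethysmograph; agonist given by 2 min nebulization before challenge with nebulized histamine (10 mM, 1.3 min). Enhanced pause (PenH) was recorded for 15 min as the index of airway obstruction. Potency was expressed as EC90 by nebulizer concentration and compared with salmeterol acetate.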

[24] = tested on: Cavia porcellus; assay: Bronchodilatory activity in guinea pig assessed as duration of action of inhibition of histamine-induced bronchoconstriction at EC90 administered via nebulization 2 mins prior to histamine challenge; format: functional
In short: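 Conscious guinea pigs, n = 24 per group, given test agonist as a nebulized solution in dimethylacetamide–saline vehicle (2 min nebulization) before histamine (10 mM, nebulized 1.3 min) in a whole-body plethysmograph. PenH recorded for 15 min as index of airway obstruction. Dose expressed as nebulizer concentration; duration taken as time to 50% recovery.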

[25] = tested on: Hepatocyte; assay: Drug metabolism in human hepatocytes assessed as metabolite M2 formation at 12.5 uM after 2 hrs by LC-MS/MS analysis; format: ADME, cell-based; in short: as §3
[26] = target: Cytochrome P450 2D6 (Homo sapiens, UniProt P10635); assay: Inhibition of human CYP2D6 expressed in Escherichia coli; format: ADME; in short: as §2
Chain of Cytochrome P450 2D6 (P10635 whole entry): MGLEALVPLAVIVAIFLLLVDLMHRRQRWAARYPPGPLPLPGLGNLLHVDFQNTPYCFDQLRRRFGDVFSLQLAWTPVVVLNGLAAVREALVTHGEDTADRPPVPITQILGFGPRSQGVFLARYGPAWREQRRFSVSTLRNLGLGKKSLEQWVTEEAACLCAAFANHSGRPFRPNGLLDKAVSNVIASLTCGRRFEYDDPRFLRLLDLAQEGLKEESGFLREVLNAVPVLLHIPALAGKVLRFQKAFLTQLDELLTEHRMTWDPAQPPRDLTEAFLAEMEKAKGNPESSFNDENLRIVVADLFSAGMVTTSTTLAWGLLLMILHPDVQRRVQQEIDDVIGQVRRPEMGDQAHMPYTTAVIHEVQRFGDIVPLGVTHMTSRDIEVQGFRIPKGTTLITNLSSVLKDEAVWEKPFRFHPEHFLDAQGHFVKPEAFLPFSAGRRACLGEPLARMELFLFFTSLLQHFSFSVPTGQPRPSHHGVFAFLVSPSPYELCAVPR

[27] = tested on: Liver microsome; assay: Clearance in dog liver microsomes; format: ADME, Canis lupus familiaris
In short: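 Compound incubated with liver microsomes; in vitro metabolic clearance expressed as (mL/min)/g liver.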

- bioavailability [1]: < 2%
- CL [2]: 62%
- EC50 [3]: 2 nM
- bioavailability [4]: 3%
- EC50 [5]: 501 nM
- IC50 [6]: > 10 µM
- Drug metabolism [7]: Active
- Drug metabolism [8]: Active
- IC50 [9]: 3.8 µM
- Vd [10]: 0.1 L/kg
- Drug metabolism [11]: Active
- half-life [12]: 24 min
- clearance [13]: 3.7 mL/min/kg
- fraction unbound [15]: 0.03
- blood plasma ratio [16]: 1.3
- IC50 [17]: > 100 µM
- AUC at 7 h [18]: 15.9 ng·h/mL
- IC50 [19]: 1600 nM
- EC50 [20]: 794 nM
- Drug metabolism [21]: Active
- half-life [22]: 30 min
- Drug metabolism [25]: Active
- IC50 [26]: 6.4 µM
- CLH [27]: 5 mL/min/g
Compound: CC(=O)O.O=S(=O)(c1cccc(CCCCOCCCCCCNC[C@H](O)c2ccc(O)c(CO)c2)c1)C1CCCC1
- Activity [14]: Non-toxic
- fold change (FC) [23]: 5
- Time [24]: 20 h
